{"source": "ChEMBL document CHEMBL5154665", "about": "“Design, synthesis, biochemical evaluation, radiolabeling and in vivo imaging with high affinity class-IIa histone deacetylase inhibitor for molecular imaging and targeted therapy” (Eur J Med Chem, 2022)", "key": {"[1]": {"test": "Inhibition of HDAC class 2a in human THP-1 cells using TFA-lysine as fluorogenic substrate by fluorescence microplate reader assay", "assay_type": "cell-based"}, "[2]": {"test": "Inhibition of HDAC class 2a in human PANC-1 cells using TFA-lysine as fluorogenic substrate by fluorescence microplate reader assay", "assay_type": "cell-based"}, "[3]": {"test": "Inhibition of HDAC class 2a in human L3.6pl cells using TFA-lysine as fluorogenic substrate by fluorescence microplate reader assay", "assay_type": "cell-based"}, "[4]": {"test": "Inhibition of HDAC class 2a in human HT-29 cells using TFA-lysine as fluorogenic substrate by fluorescence microplate reader assay", "assay_type": "cell-based", "procedure,_shortened": "(§1)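 HT-29 cells were plated at 200,000 cells/well in RPMI without phenol red with 0.1% FBS, with 100 µM Boc-Lys-TFA for class IIa or 200 µM Boc-Lys-Ac for class I/IIb. Compounds ran as an 11-point curve (5% final DMSO), with 5 µM trichostatin A as the positive control. Incubation was 3 h at 37 °C, then trypsin developer with Tween 80 for 1 h to lyse cells and release fluorophore.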"}, "[5]": {"biological_target": "T1, Class 1 histone deacetylase (Homo sapiens, UniProt Q13547+O15379+Q92769+Q9BY41)", "test": "Inhibition of HDAC class 1 in human THP-1 cells using TFA-lysine as fluorogenic substrate by fluorescence microplate reader assay", "assay_type": "cell-based"}, "[6]": {"biological_target": "T1, Class 1 histone deacetylase", "test": "Inhibition of HDAC class 1 in human HT-29 cells using […] as fluorogenic substrate by fluorescence microplate reader assay", "assay_type": "cell-based", "procedure,_shortened": "as §1"}, "[7]": {"test": "Inhibition of HDAC class 2b in human THP-1 cells using TFA-lysine as fluorogenic substrate by fluorescence microplate reader assay", "assay_type": "cell-based"}, "[8]": {"biological_target": "T1, Class 1 histone deacetylase", "test": "Inhibition of HDAC class 1 in human HT-29 cells using Boc-Lys-Ac as substrate incubated for 3 hrs by microplate reader assay", "assay_type": "cell-based"}, "[9]": {"test": "Inhibition of HDAC class 2b in human HT-29 cells using Boc-Lys-Ac as substrate incubated for 3 hrs by microplate reader assay", "assay_type": "cell-based", "settings": "HT-29, 3 h"}, "Histone deacetylase 5": {"biological_target": "Histone deacetylase 5 (Homo sapiens, UniProt Q9UQL6)", "sequence (Q9UQL6 whole entry, canonical isoform)": "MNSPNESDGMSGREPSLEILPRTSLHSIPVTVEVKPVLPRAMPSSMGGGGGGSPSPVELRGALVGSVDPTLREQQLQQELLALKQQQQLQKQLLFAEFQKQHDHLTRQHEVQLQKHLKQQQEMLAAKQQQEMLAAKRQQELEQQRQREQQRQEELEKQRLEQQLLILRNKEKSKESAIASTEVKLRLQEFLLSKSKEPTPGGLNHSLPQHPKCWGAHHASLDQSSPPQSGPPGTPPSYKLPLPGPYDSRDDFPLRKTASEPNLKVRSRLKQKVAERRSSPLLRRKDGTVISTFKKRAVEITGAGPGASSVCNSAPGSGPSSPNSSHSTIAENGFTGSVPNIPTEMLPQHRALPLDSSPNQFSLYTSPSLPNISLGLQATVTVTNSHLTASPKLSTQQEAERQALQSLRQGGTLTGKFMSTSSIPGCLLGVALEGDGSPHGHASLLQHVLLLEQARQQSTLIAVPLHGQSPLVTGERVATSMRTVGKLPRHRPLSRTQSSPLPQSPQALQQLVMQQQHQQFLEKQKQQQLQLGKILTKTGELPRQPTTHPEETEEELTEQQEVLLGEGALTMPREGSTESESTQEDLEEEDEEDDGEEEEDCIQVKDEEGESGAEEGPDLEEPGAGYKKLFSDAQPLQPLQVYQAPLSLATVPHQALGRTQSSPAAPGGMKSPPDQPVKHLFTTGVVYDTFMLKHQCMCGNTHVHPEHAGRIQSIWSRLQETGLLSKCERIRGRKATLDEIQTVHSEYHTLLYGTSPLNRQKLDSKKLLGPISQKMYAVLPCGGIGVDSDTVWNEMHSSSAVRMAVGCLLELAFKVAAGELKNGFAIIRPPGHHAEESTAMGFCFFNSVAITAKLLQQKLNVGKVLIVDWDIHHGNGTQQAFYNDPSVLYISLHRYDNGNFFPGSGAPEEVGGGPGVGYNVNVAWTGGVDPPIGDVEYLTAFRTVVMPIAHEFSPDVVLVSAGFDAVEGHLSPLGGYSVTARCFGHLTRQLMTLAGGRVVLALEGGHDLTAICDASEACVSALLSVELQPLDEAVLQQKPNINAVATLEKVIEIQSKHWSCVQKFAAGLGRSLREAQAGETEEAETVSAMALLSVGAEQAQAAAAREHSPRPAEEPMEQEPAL", "test": "Inhibition of recombinant human HDAC5 using fluorogenic substrate by fluorescence microplate reader assay", "procedure,_shortened": "(§2)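 Recombinant human HDAC isoforms were tested at 9 inhibitor dilutions in commercial fluorogenic enzyme kits, per the manufacturer's protocol. For class IIa enzymes, deacetylation of a TFA-lysine substrate lets trypsin release a fluorophore, read on a microplate reader. IC50 came from a nonlinear fit of % HDAC activity inhibition against compound concentration.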"}, "[10]": {"biological_target": "T2, Polyamine deacetylase HDAC10 (Homo sapiens, UniProt Q969S8)", "T2 sequence (Q969S8 whole entry)": "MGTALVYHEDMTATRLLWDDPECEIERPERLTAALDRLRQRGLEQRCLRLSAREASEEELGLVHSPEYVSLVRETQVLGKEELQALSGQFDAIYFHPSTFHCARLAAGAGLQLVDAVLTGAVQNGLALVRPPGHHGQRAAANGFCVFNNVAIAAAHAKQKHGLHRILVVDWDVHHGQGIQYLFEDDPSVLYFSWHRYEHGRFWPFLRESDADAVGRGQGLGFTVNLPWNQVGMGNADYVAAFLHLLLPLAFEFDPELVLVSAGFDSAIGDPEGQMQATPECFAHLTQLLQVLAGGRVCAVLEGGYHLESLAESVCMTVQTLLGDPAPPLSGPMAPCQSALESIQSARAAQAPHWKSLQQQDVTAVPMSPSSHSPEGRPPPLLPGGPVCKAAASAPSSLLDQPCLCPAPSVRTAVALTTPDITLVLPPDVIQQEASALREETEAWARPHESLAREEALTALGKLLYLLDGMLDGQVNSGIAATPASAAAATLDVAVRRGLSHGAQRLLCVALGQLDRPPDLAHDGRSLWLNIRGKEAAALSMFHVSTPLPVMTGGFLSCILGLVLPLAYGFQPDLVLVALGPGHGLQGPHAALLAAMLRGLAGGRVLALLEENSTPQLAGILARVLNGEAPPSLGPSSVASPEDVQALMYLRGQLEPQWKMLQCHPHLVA", "test": "Inhibition of recombinant human HDAC10 using fluorogenic substrate by fluorescence microplate reader assay", "procedure,_shortened": "as §2"}, "Histone deacetylase 2": {"biological_target": "Histone deacetylase 2 (Homo sapiens, UniProt Q92769)", "sequence (Q92769 whole entry)": "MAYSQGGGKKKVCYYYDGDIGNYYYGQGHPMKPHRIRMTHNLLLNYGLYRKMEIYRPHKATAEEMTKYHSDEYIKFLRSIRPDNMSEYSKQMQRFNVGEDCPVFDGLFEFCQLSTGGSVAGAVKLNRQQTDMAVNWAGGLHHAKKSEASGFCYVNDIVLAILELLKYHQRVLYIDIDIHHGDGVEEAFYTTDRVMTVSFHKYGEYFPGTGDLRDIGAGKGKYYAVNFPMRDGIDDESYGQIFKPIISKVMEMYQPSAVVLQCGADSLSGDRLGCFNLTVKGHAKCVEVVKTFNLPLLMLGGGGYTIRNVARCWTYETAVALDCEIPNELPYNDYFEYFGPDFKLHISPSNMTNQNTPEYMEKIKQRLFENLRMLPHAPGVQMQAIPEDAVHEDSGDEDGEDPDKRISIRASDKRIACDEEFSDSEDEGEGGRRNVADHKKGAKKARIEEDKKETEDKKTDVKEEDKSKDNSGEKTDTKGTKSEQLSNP", "test": "Inhibition of recombinant human HDAC2 using fluorogenic substrate by fluorescence microplate reader assay", "procedure,_shortened": "as §2"}, "Histone deacetylase 8": {"biological_target": "T3, Histone deacetylase 8 (Homo sapiens, UniProt Q9BY41)", "T3 sequence (Q9BY41 whole entry)": "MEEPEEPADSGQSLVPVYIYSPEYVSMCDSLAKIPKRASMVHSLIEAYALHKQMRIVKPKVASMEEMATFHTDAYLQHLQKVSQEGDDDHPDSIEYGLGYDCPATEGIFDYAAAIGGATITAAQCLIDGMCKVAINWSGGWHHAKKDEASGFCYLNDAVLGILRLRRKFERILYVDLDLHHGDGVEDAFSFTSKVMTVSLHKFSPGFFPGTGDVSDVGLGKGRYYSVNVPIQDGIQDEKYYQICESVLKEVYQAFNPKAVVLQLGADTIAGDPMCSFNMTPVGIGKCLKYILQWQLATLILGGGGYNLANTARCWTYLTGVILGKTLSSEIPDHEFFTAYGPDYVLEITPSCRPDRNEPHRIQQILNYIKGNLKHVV", "test": "Inhibition of recombinant human HDAC8 using fluorogenic substrate by fluorescence microplate reader assay", "procedure,_shortened": "as §2"}}}
{"compound": "CC(C)(CNC(=O)c1cccc(-c2noc(C(F)(F)F)n2)c1)c1coc(-c2ccccc2)n1", "values": [{"measurement": "IC50", "setting": "[1]", "result": 0.887, "unit": "µM"}, {"measurement": "IC50", "setting": "[2]", "result": 0.888, "unit": "µM"}, {"measurement": "IC50", "setting": "[3]", "result": 0.893, "unit": "µM"}, {"measurement": "IC50", "setting": "[4]", "result": 1, "unit": "µM"}, {"measurement": "IC50", "setting": "[5]", "result": "> 5", "unit": "µM"}, {"measurement": "IC50", "setting": "[6]", "result": "> 5", "unit": "µM"}, {"measurement": "IC50", "setting": "[7]", "result": "> 5", "unit": "µM"}, {"measurement": "IC50", "setting": "[8]", "result": "> 50", "unit": "µM"}, {"measurement": "IC50", "setting": "[9]", "result": "> 50", "unit": "µM"}, {"measurement": "IC50", "setting": "Histone deacetylase 5", "result": 0.148, "unit": "µM"}, {"measurement": "IC50", "setting": "[10]", "result": "> 5", "unit": "µM"}, {"measurement": "IC50", "setting": "Histone deacetylase 2", "result": "> 5", "unit": "µM"}, {"measurement": "IC50", "setting": "Histone deacetylase 8", "result": "> 5", "unit": "µM"}]}
